This is an account of results in ChEMBL document CHEMBL4376814, “Novel cyclin-dependent kinase 9 (CDK9) inhibitor with suppression of cancer stemness activity against non-small-cell lung cancer” (Eur J Med Chem, 2019).

Active and inactive are the calls of the source.

The target in series [1] is Serine/threonine-protein kinase SIK1 (Homo sapiens) (UniProt P57059). The experiment in a line: Inhibition of human SIK (1 to 281 residues) at 1 uM using AMARAASAAALARRR as substrate measured after 40 mins in presence of [gamma33P]ATP by scintillation counting method relative to control. The gist of the method: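 Percent inhibition of kinase activity at a single compound concentration, measured by the outsourced Eurofins KinaseProfiler panel. Values are the mean of two independent experiments.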

The species named for the next series is Homo sapiens. Briefly: Inhibition of recombinant full-length human AURKA I31F mutant at 1 uM using LRRASLG as substrate measured after 40 mins in presence of [gamma33P]ATP by scintillation counting method relative to control.
The subject of series [2] is NCI-H1299. Briefly: Antitumour activity against human H1299 cells xenografted in Balb/c mouse assessed as reduction in tumour size at 20 to 80 mg/kg, po after 21 days by digital caliper method. It counts as functional, organism-based. Put shortly: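 Female nude mice, 6-8 weeks old, injected subcutaneously with 1×10^6 H1299 cells (100 µL of a 1×10^7/mL suspension in serum-free medium). At 100-120 mm3, randomized into groups of 5. Dosed orally each day for 21 days with drug dissolved in DMSO, or with vehicle. Caliper measurements and body weight taken every other day. Volume = short²×long×0.5. Growth inhibition based on change in volume relative to vehicle. Tumours weighed at the end.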
(In general: In xenograft studies the graft and the host belong to different species.)

The target in series [3] is Mitogen-activated protein kinase 13 (Homo sapiens) (UniProt O15264). The experiment in a line: Inhibition of recombinant full-length human SAPK4 at 1 uM using myelin basic protein as substrate measured after 40 mins in presence of [gamma33P]ATP by scintillation counting method relative to control.
Chain of Mitogen-activated protein kinase 13 (Homo sapiens) (O15264 whole entry): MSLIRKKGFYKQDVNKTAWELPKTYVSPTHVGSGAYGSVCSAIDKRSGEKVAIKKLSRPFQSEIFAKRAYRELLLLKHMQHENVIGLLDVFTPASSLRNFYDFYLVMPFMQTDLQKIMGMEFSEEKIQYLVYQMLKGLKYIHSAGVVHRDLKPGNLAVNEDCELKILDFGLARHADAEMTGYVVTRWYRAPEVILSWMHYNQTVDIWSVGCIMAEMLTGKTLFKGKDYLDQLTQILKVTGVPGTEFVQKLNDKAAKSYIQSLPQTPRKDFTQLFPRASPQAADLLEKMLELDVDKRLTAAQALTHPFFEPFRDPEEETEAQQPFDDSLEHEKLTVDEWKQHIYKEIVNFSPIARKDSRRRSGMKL
In series [4] the test system is Serine/threonine-protein kinase B-raf (Homo sapiens), P15056 [V600E]. Briefly: Inhibition of recombinant human BRAF V599E mutant (416 to end residues) at 1 uM using myelin basic protein as substrate measured after 40 mins in presence of [gamma33P]ATP by scintillation counting method relative to control.
Series [5] deals with Serine/threonine-protein kinase ULK2 (Homo sapiens) (UniProt Q8IYT8). Briefly: Inhibition of human ULK2 (1 to 306 residues) using casein as substrate measured after 40 mins in presence of [gamma33P]ATP by scintillation counting method relative to control.
Series [6] deals with Cyclin-dependent kinase 9 (Homo sapiens) (UniProt P50750). Particulars: 0.25 to 1 uM.
Chain of Cyclin-dependent kinase 9 (Homo sapiens) (P50750 whole entry): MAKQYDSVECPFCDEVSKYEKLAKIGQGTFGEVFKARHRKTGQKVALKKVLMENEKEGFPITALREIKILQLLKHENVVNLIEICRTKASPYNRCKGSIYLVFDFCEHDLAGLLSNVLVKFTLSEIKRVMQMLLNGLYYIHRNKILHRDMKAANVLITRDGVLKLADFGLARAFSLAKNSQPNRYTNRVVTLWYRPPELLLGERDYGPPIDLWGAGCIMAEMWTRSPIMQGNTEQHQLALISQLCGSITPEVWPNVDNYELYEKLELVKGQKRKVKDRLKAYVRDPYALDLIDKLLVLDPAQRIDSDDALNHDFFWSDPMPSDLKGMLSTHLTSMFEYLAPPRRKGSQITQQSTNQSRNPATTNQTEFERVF
The test system of series [7] is Tyrosine-protein kinase receptor UFO (Homo sapiens), P30530 [Q764R]. The experiment in a line: Inhibition of recombinant human AXL Q764R mutant (473 to end residues) at 1 uM using KKSRGDYMTMQIG as substrate measured after 40 mins in presence of [gamma33P]ATP by scintillation counting method relative to control.
Chain of Tyrosine-protein kinase receptor UFO (Homo sapiens), P30530 [Q764R] (P30530 whole entry Q764R, the tested form may be a part): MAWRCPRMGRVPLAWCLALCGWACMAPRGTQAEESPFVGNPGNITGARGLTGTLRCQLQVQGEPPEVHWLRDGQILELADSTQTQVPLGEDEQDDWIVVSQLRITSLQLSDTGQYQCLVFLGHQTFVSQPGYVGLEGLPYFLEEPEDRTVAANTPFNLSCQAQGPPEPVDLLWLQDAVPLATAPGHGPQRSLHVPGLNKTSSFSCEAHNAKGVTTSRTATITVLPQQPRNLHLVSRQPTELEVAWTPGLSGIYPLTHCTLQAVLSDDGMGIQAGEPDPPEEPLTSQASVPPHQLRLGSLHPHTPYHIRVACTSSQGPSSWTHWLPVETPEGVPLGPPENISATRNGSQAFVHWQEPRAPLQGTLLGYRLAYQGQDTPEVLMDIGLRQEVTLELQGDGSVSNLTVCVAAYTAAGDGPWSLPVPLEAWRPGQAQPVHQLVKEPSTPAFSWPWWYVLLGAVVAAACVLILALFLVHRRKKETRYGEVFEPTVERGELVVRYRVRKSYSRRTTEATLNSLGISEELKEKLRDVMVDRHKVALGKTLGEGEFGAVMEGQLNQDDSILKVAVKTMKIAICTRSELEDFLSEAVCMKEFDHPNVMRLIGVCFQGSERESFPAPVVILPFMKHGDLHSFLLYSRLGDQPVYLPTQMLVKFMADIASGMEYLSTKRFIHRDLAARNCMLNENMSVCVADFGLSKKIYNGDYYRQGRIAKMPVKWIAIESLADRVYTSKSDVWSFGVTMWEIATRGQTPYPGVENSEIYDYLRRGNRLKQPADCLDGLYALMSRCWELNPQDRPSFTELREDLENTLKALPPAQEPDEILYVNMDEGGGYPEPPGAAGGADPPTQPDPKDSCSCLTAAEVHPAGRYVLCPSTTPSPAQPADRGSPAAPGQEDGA
Series [8] relates to Fibroblast growth factor receptor 1 (Homo sapiens), P11362 [V561M]. The experiment in a line: Inhibition of recombinant human FGFR1 V561M mutant (456 to 765 residues) at 1 uM using GGEEEEYFELVKKKK as substrate measured after 40 mins in presence of [gamma33P]ATP by scintillation counting method relative to control.
In series [9] the target is Calcium/calmodulin-dependent protein kinase type 1B (Homo sapiens) (UniProt Q6P2M8). The experiment in a line: Inhibition of full-length recombinant human CaMK1 beta at 1 uM using KKLRRTLSFAEPG as substrate measured after 40 mins in presence of [gamma33P]ATP by scintillation counting method relative to control. The gist of the method:
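Single-point inhibition at 1 µM was measured in the Eurofins KinaseProfiler panel. Values are the mean of two independent experiments.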

Series [10] has as its target Aurora kinase B (Homo sapiens) (UniProt Q96GD4). The experiment in a line: Inhibition of recombinant full-length human AURKB at 1 uM using AKRRRLSSLRA as substrate measured after 40 mins in presence of [gamma33P]ATP by scintillation counting method relative to control.
For series [11], the system named is NCI-H1299. The experiment in a line: Induction of apoptosis in human H1299 cells assessed as early apoptotic cells at 1 uM after 48 hrs by AnnexinV-FITC/PI staining-based flow cytometric analysis (reference value: 0.248%). It counts as functional. For orientation: A flow cytometer gives signals particle by particle.
Series [12] is described as follows: Half life in Beagle dog liver microsomes at 2 uM in presence of NADPH measured up to 1 hr by HPLC analysis. It counts as ADME, Canis lupus familiaris, Microsome. Put shortly: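 Drug at 2 µM incubated at 37 °C with male liver microsomes at 1 mg/mL, in 0.1 M phosphate buffer pH 7.4 with MgCl2. After 5 min preincubation, reaction started with NADPH. Samples (n=3) taken at 0, 10, 20, 30, 45 and 60 min, quenched with ice-cold acetonitrile, spun, and analysed by HPLC. t1/2 derived from the fitted rate constant k.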

Series [13] deals with Tyrosine-protein kinase Lyn (Homo sapiens) (UniProt P07948). The experiment in a line: Inhibition of recombinant full-length human LYN at 1 uM using poly(Glu, Tyr) 4:1 as substrate measured after 40 mins in presence of [gamma33P]ATP by scintillation counting method relative to control.
Chain of Tyrosine-protein kinase Lyn (Homo sapiens) (P07948 2-512 limits assumed): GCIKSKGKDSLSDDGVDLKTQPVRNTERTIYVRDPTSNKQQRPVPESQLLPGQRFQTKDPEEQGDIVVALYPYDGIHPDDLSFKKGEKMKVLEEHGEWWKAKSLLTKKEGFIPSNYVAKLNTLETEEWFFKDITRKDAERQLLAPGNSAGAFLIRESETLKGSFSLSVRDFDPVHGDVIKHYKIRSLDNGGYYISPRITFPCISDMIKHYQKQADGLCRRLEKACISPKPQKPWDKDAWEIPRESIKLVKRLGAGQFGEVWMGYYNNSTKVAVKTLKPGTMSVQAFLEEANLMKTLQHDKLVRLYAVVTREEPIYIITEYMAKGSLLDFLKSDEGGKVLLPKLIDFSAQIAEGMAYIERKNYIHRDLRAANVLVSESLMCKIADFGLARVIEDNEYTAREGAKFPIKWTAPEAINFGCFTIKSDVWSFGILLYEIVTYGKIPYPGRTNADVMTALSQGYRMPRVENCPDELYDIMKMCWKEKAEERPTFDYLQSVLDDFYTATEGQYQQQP
In series [14] the target is Cyclin-dependent kinase 9 (Homo sapiens) (UniProt P50750). Particulars: A549, 0.25 uM.
Another series has as its system A549. The experiment in a line: Inhibition of tumorsphere formation in human A549 cells assessed as reduction in side population ratio at 0.25 to 1 uM by PI/Hoechst 33342 staining based flow cytometry. It counts as functional, cell-based.
In series [15] the target is Casein kinase I isoform gamma-2 (Homo sapiens) (UniProt P78368). Briefly: Inhibition of recombinant human CK1gamma2 (18 to end residues) at 1 uM using KRRRALS(p)VASLPGL as substrate measured after 40 mins in presence of [gamma33P]ATP by scintillation counting method relative to control.
Chain of Casein kinase I isoform gamma-2 (Homo sapiens) (P78368 whole entry, looked up, canonical isoform): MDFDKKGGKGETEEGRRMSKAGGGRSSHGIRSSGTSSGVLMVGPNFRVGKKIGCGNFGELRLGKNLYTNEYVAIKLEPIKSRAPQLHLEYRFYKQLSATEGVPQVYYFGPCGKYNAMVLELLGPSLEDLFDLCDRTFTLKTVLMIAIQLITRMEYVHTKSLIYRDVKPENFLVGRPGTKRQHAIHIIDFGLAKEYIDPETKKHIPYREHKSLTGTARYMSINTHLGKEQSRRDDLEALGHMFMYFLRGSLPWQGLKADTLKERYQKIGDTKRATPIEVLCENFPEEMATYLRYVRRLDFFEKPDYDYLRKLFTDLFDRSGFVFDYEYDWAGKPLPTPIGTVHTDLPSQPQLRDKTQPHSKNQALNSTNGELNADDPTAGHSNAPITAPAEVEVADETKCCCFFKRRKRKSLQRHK
In another series the test system is MCF7. Briefly: Antiproliferative activity against human MCF7 cells assessed as inhibition of cell viability at 10 uM after 72 hrs by CCK-8 assay relative to control. It counts as functional. To be noted: MCF7, 72 h. The gist of the method: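 Single-concentration viability screen using CCK-8. Cells were seeded at 3000/well and treated for 72 h. A450 read after 1-4 h with reagent. Percent inhibition calculated against untreated control and blank wells as (Ac−As)/(Ac−Ab)×100%.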
(Tetrazolium assays rely on reduction of a dye to a coloured formazan, in cell work by metabolically active cells.)

The test system of series [16] is Ribosomal protein S6 kinase beta-1 (Homo sapiens), P23443 [T412E]. Briefly: Inhibition of recombinant full-length human p70S6K (1 to 421 residues) T412E mutant at 1 uM using KKRNRTLTV as substrate measured after 40 mins in presence of [gamma33P]ATP by scintillation counting method relative to control.
Chain of Ribosomal protein S6 kinase beta-1 (Homo sapiens), P23443 [T412E] (P23443 whole entry T412E, looked up, the tested form may be a part): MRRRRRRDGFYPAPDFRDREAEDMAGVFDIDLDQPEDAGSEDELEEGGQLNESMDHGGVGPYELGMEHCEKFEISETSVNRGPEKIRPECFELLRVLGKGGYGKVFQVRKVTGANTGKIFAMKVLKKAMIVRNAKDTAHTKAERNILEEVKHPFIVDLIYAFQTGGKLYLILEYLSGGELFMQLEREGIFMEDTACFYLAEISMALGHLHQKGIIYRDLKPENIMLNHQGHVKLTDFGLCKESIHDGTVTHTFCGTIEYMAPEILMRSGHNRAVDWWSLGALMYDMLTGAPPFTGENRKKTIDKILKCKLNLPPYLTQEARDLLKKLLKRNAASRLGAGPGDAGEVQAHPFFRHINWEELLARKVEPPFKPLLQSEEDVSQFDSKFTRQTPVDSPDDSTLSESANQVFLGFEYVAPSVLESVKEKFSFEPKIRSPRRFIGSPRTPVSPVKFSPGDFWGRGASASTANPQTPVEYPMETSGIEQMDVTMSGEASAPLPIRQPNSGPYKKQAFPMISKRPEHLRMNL
For series [17], the target named is Myosin-IIIb (Homo sapiens) (UniProt Q8WXR4). The experiment in a line: Inhibition of recombinant human MYO3B (1 to 326 residues) at 1 uM using RLGRDKYKTLRQIRQ as substrate measured after 40 mins in presence of [gamma33P]ATP by scintillation counting method relative to control.
Chain of Myosin-IIIb (Homo sapiens) (Q8WXR4 whole entry, the tested form may be a part): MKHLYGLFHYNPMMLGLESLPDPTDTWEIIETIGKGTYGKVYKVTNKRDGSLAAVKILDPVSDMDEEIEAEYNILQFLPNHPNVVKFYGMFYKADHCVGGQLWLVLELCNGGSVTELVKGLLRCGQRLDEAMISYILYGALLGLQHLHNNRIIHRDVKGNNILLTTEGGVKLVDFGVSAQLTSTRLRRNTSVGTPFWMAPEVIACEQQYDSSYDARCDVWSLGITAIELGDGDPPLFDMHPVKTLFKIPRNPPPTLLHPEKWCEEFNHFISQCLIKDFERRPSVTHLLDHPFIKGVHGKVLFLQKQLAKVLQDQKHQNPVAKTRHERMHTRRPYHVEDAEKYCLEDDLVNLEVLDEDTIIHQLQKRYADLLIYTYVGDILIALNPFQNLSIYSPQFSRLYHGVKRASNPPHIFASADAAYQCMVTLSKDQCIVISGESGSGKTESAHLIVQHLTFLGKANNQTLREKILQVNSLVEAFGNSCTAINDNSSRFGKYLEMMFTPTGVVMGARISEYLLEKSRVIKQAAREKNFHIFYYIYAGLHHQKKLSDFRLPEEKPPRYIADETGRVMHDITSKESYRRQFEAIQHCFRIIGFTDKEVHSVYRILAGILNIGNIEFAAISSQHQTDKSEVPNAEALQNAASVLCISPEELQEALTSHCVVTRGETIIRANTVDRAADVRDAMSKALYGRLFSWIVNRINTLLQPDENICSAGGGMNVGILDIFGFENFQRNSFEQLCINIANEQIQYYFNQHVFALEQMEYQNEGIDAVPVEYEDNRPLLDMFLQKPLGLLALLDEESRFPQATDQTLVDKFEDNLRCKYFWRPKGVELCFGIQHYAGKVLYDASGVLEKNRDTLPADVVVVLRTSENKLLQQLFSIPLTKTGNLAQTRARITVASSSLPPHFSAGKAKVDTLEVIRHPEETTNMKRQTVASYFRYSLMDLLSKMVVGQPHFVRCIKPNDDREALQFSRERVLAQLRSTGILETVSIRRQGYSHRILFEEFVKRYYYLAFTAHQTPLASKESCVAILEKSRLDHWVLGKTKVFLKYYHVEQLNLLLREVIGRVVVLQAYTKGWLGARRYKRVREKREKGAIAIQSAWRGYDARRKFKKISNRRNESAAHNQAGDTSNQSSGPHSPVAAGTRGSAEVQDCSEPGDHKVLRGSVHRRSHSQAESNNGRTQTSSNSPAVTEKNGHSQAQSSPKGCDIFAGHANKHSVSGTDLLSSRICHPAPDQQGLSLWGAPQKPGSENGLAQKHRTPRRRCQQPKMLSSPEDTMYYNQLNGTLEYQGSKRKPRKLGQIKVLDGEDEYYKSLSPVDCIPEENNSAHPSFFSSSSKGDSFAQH
The target in series [18] is Homeodomain-interacting protein kinase 4 (Homo sapiens) (UniProt Q8NE63). Briefly: Inhibition of recombinant full-length human HIPK4 at 1 uM using RRRFRPASPLRGPPK as substrate measured after 40 mins in presence of [gamma33P]ATP by scintillation counting method relative to control.

For orientation: inhibition means the change of the read-out against control, counted positive when it falls. The term half-life denotes the time needed for the level to fall by half in the phase considered.

Chain of Aurora kinase B (Homo sapiens) (Q96GD4 whole entry): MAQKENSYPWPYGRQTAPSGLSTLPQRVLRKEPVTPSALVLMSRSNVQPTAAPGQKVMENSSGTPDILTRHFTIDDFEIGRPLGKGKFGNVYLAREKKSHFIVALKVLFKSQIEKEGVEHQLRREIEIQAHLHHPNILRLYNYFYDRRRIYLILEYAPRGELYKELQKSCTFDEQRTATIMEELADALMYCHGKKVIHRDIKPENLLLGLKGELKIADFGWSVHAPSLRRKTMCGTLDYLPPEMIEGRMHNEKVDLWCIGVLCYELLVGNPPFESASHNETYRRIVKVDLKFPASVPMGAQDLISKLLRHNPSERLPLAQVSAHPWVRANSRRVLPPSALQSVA

Regarding `CN(C)C(=O)c1cc2cnc(Nc3ccc(NC(=O)CCCCCCCN=C=S)cc3)nc2n1C1CCCC1`, the inhibition in series [1] is 51%; in the series filed under Homo sapiens, 95%; in series [3], 10%; in [4] it was 31%; in series [5] it was -7%; in series [7], 71%. Besides, the inhibition stood at 86% in [8]; 11% in [9]; 99% in series [10]; 25% in [13]; 20% in [15]; 40% in series [16]. Further, the inhibition is -1% in [17] and 19% in series [18]. Besides, in the series with NCI-H1299 [2], the outcome was Active. Also, the inhibition entry (in [6]; in series [14]; in the series with A549) was “Active” throughout. In the series with NCI-H1299 [11], the Activity amounted to 2.28%. Also, the half-life at 2 µM in [12] was 26.7 min. Besides, the inhibition at 10 µM with MCF7 worked out at 98%.
